The values that follow come from PubChem BioAssay AID504382 (The Scripps Research Institute Molecular Screening Center, 2011).

Molecules are shown by their SMILES. About 460 (18%) of roughly 2,500 compounds were called active.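 Rule for the calls: active = mean activation above a cutoff of low control average plus 3 SD from the earlier screen (cut at about 12% in these data); inactive = the rest.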 Not all results are given here.

This assay is described as follows: IANBD-channel fluorescence artefacts in buffer – biochemical, artefact control for cardiac RTF calcium sensitizer project, confirmation (AID 504382). The settings on record: IANBD fluorescence interference counterscreen, EC20 Ca2+, at 7.2 µM, hits give high values, scaled: EC20 calcium 0, EC100 calcium 100. The essentials:
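Also added: EC20 calcium, 0.472 mM; dosing: single nominal 7.2 µM compound dose, 0.7% DMSO final; timing: 15 min, 25 °C; detection: fluorescence intensity, excitation 480 nm, emission 540 nm; replicates: each compound tested in triplicate wells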
A general note: A counterscreen serves to expose hits that act by an unwanted route or on another target.
`COC(=O)CCc1c(C)c(C(=O)c2cc(F)c(F)c(F)c2F)c2ccccn12`: the fluorescence artifact activation is -0.04% (inactive).

On to `CCOC(=O)c1ccc(NC(=O)c2cc3c(C)nn(-c4ccccc4Cl)c3s2)s1`, for which the fluorescence artifact activation is 1.59% (inactive).

For `COc1ccc(/C=N/NC(=O)c2cc(OC)c(OC)c(OC)c2)cc1CN1CCc2cc(OC)c(OC)cc2C1C` (stereo not drawn), the fluorescence artifact activation is 7.53% (inactive).

For the molecule `CCCCC1OC23CCCCC2C(C#N)(C#N)C1(C#N)C(=N)O3` (stereo not drawn), the fluorescence artifact activation was 3.08% (inactive).

With `CCN(CC)C(=O)c1ccc(/C=C/c2c[nH]c3ccccc23)[n+](C)c1`, the fluorescence artifact activation was 0.26% (inactive).

Regarding `Cc1onc(-c2ccccc2Cl)c1C(=O)N(Cc1ccc(N(C)C)cc1)C(C)C`, the fluorescence artifact activation is 2.44% (inactive).

Consider `Cc1c(C(=O)NC2CC2)oc2ccccc12`, for which the fluorescence artifact activation was 0.04% (inactive).

In the case of `O=S(=O)(Nc1nc2ccccc2nc1N1CCN(c2ccccn2)CC1)c1ccc(Cl)cc1`, the fluorescence artifact activation was -0.09% (inactive).

For `COc1ccc(OC)c(/C=C2/Sc3ccccc3C2=O)c1`, the fluorescence artifact activation is 0.05% (inactive).

For the molecule `CCn1nnnc1SCC(=O)N1CCCc2ccccc21`, the fluorescence artifact activation is 0.01% (inactive).

Turning to `COc1ccc(/C=C/C(=O)c2nc3ccccc3n2CC(=O)c2ccc(OC)cc2)cc1`, the fluorescence artifact activation is -0.1% (inactive).

`N#Cc1ccc(S(=O)(=O)NC2CCN(Cc3ccccc3)CC2)cc1`: the fluorescence artifact activation is 2.37% (inactive).

With `CN1CCc2c(sc(/N=C/c3ccco3)c2C(N)=O)C1`, the fluorescence artifact activation is 0.04% (inactive).

`C=C[C@@](C)(O)CC[C@@H]1[C@@]2(C)CCCC(C)(C)[C@@H]2CC[C@@]1(C)O`: the fluorescence artifact activation was 0.16% (inactive).

As to `CCOC(=O)CC1=NS(=O)(=O)c2ccccc2N1`, the fluorescence artifact activation is 2.81% (inactive).

On to `CCn1c(CSCc2ccccc2)n[nH]c1=S`, for which the fluorescence artifact activation was 0.18% (inactive).

For `Cc1cc[n+](-c2[nH]c(=O)sc2/C=N/NC([S-])=Nc2ccccc2)cc1`, the fluorescence artifact activation was 1.49% (inactive).

For the molecule `Cc1nc(-c2ccc(C#N)cc2)cs1`, the fluorescence artifact activation was -0.01% (inactive).

In the case of `Cc1[nH]c(C)c(S(=O)(=O)N2c3ccccc3CC2C)c1C(=O)N1CCCCC1` (stereo not drawn), the fluorescence artifact activation is 43.6% (active).

Turning to `CCN(CC)CCN1C(=O)c2cccc3cc(N)cc(c23)C1=O`, the fluorescence artifact activation is 24.6% (active).

Consider `CCN(C(=O)CSc1nnc(COc2ccccc2F)n1N)c1c(N)n(Cc2ccccc2)c(=O)[nH]c1=O`, for which the fluorescence artifact activation is 382% (active).

As for `CCN(CC)c1ccc(/C=N/OCC(=O)Nc2cccc(C)c2)cc1`, the fluorescence artifact activation is 0.61% (inactive).

Take `CCOc1cc(C#N)ccc1OCC(=O)N1CCc2ccccc2C1`: the fluorescence artifact activation was 0.13% (inactive).

For `N#CC1(C#N)CC(C=O)=C(N)C1(C#N)CC(=O)c1ccc(F)cc1` (stereo not drawn), the fluorescence artifact activation is 2.93% (inactive).

For the molecule `O=C(NCc1ccco1)/C(=C\c1ccco1)NC(=O)c1ccc(Br)o1`, the fluorescence artifact activation is 24.4% (active).

As to `Cn1cc(C2=C(c3ccc(Cl)cc3Cl)C(=O)NC2=O)c2ccccc21`, the fluorescence artifact activation was 12.7% (active).

As to `CCN(CC)c1ccc2oc(=O)c(C)nc2c1`, the fluorescence artifact activation is 124% (active).

On to `O=S(=O)(O)c1nc2ccccc2n1Cc1ccccc1`, for which the fluorescence artifact activation is 16.5% (active).

With `O=C(c1cn(-c2ccccc2)nc1-c1ccc(Br)cc1)N1CCOCC1`, the fluorescence artifact activation is 0.32% (inactive).

Regarding `COc1cccc(/C=C(/C#N)c2nc3ccccc3[nH]2)c1OC(C)C(=O)O` (stereo not drawn), the fluorescence artifact activation is 0.54% (inactive).

As to `C=CCN1C=CC(=C/C=C(/C#N)C(=O)OCC)C=C1`, the fluorescence artifact activation is -0.04% (inactive).

Consider `CCCN1C(=O)/C(=C\C=C2\N(CC)c3ccccc3C2(C)C)SC1=S`, for which the fluorescence artifact activation was 0.28% (inactive).

Consider `O=S(=O)(c1ccc(F)cc1)N1CCN(CCOc2ccccc2)CC1`, for which the fluorescence artifact activation was 361% (active).

For `Cc1ccc(-n2c(C)n[nH]c2=S)cc1`, the fluorescence artifact activation was 1.66% (inactive).

Take `CCN1/C(=C/c2ccc3cc(C)ccc3[n+]2CC)Sc2ccccc21`: the fluorescence artifact activation was 15.3% (active).

As to `O=C1NCCN1c1ncc([N+](=O)[O-])s1`, the fluorescence artifact activation is 4.21% (inactive).

For the molecule `O=C(Nc1ccc2c(c1)OCO2)c1ccc2c(c1)OCO2`, the fluorescence artifact activation was 8.95% (inactive).

As for `O=S(=O)(CCN(CCS(=O)(=O)C(F)(F)F)CC1CCCO1)C(F)(F)F` (stereo not drawn), the fluorescence artifact activation was 0.02% (inactive).

As to `O=C(CNC(=O)c1cccc(Cl)c1)N/N=C/c1cccnc1`, the fluorescence artifact activation is 0.03% (inactive).

`C[C@@H](C(=O)N1CCNCC1)n1cc(CCCN=C(N)N)nn1`: the fluorescence artifact activation is 29.3% (active).

Take `CNC(=S)N1N=C(c2ccc(Br)cc2)CC1c1ccc(N(C)C)cc1` (stereo not drawn): the fluorescence artifact activation was 5.89% (inactive).

Regarding `CCOc1ccc(N(C)c2ccc(/C=C3/SC(=S)NC3=O)cc2)cc1`, the fluorescence artifact activation was 0.1% (inactive).

As to `CCOC(=O)C1CCCN(C2=NC(=O)/C(=C/c3ccc(O)c(OC)c3)S2)C1` (stereo not drawn), the fluorescence artifact activation was 0.04% (inactive).

On to `CCOc1ccc(NC(=O)C2CCN(S(=O)(=O)c3cccnc3)CC2)cc1`, for which the fluorescence artifact activation was -0.04% (inactive).

`O=C(NCc1ccccc1Cl)c1ccc2nc[nH]c2c1`: the fluorescence artifact activation was -0.08% (inactive).

`CN(C)/C=C1\SC(=S)N(c2ccc(Br)cc2)C1=O`: the fluorescence artifact activation is 43.8% (active).

On to `CN1C(=CC=C2C=C(I)C(=O)C(I)=C2)C(C)(C)c2ccccc21`, for which the fluorescence artifact activation was 0.22% (inactive).

Take `Cn1cc(/C=C2\SC(=S)N(NC(=O)c3cccc(Cl)c3)C2=O)c2ccccc21`: the fluorescence artifact activation is 17% (active).

On to `N#C/C(=C\N1CCN(Cc2ccc3c(c2)OCO3)CC1)c1nc2ccccc2s1`, for which the fluorescence artifact activation is 7.04% (inactive).

On to `O=C(COC(=O)/C=C/c1ccc(Cl)cc1)NCCN1C(=O)CSC1=O`, for which the fluorescence artifact activation is -0.09% (inactive).

For the molecule `COC(=O)c1c(NC(=O)CN2CCN(c3cccc(Cl)c3)CC2)sc(C)c1C`, the fluorescence artifact activation was 0.21% (inactive).

On to `COc1ccc(CN=C2NC(=O)CC(C(=O)Nc3ccc(F)cc3)S2)cc1` (stereo not drawn), for which the fluorescence artifact activation is 1.74% (inactive).

For `Cc1cc(Cl)ccc1OCC(=O)NCCOc1nc(N2CCOCC2)nc(N2CCOCC2)n1`, the fluorescence artifact activation is 0.1% (inactive).

As to `Cc1ccc(CC2C(=O)N(c3ccc(C)cc3)C(=O)C2C)cc1` (stereo not drawn), the fluorescence artifact activation was 0.52% (inactive).

Regarding `COc1ccccc1N1CCN(c2ccc([N+](=O)[O-])cc2Cl)CC1`, the fluorescence artifact activation was 18.9% (active).

As to `Cc1ccc2oc3c(SCc4nc5ccccc5[nH]4)nc(C)nc3c2c1`, the fluorescence artifact activation is 6.37% (inactive).

As for `CN(C)c1ccc(/C=C/C(=O)c2cc(Cl)ccc2O)cc1`, the fluorescence artifact activation was 0.19% (inactive).

Turning to `O=C(O)CN1C(=O)c2cccc3c(Br)ccc1c23`, the fluorescence artifact activation was 53.6% (active).

Take `CCOc1c2ccc(C(=O)NCCc3cccs3)cc2nn1CC`: the fluorescence artifact activation is 0.58% (inactive).

Take `OCCN1CCN(CC(O)COc2ccc(C34CC5CC(CC(C5)C3)C4)cc2)CC1` (stereo not drawn): the fluorescence artifact activation was 32.1% (active).

Turning to `Cc1c(C(=O)NCc2ccco2)cccc1[N+](=O)[O-]`, the fluorescence artifact activation is 4.18% (inactive).

For the molecule `CC(=O)Nc1ccc(NC(=O)C(C)OC(=O)/C(C#N)=C/c2ccc(N(C)C)cc2)cc1` (stereo not drawn), the fluorescence artifact activation was 2.64% (inactive).

Turning to `Cc1ccc2nc(/C(C#N)=C/c3ccc(-c4ccccc4C(=O)O)o3)[nH]c2c1`, the fluorescence artifact activation was 0.32% (inactive).

Turning to `CCOC(=O)/C(=C\C=C1/Sc2ccccc2N1CC)C(C)=O`, the fluorescence artifact activation is 0.04% (inactive).

In the case of `Cc1cc(Br)ccc1SCC(=O)OCC(=O)Nc1ccccc1C#N`, the fluorescence artifact activation is 0.22% (inactive).

For the molecule `O=C(NCC1CC1)Nc1cccc(Cl)c1`, the fluorescence artifact activation was 0.16% (inactive).

Regarding `O=C(OCCN1CCCCC1)c1ccccc1Br`, the fluorescence artifact activation was -0.03% (inactive).

Turning to `C(=Cc1c[nH]c2ccccc12)c1nccc2ccccc12`, the fluorescence artifact activation was 1.55% (inactive).

For `O=C(CCc1ccc(S(=O)(=O)N2CCOCC2)cc1)OCC(=O)c1ccccc1`, the fluorescence artifact activation was 6.03% (inactive).

Take `Cc1ccc[n+](-c2nc([O-])sc2C=O)c1`: the fluorescence artifact activation is 9.59% (inactive).

Regarding `Cc1[nH]c(=O)c(C#N)c(C)c1Cl`, the fluorescence artifact activation was 0.06% (inactive).

On to `COc1cccc(OC)c1C(=O)NNC(=O)c1ccccc1-n1cccc1`, for which the fluorescence artifact activation was -0.01% (inactive).

As for `COc1ccc(C(=O)Nc2ccccc2-c2ccccc2)cc1Cl`, the fluorescence artifact activation was 0.15% (inactive).

Turning to `Cc1nc([N+](=O)[O-])c(Sc2nc3ccccc3n2C)n1Cc1ccccc1`, the fluorescence artifact activation is 17.2% (active).

As to `CC(=O)Nc1ccc(S(=O)(=O)NCCC(=O)OCC(=O)c2cc(C)ccc2C)cc1`, the fluorescence artifact activation was 0.05% (inactive).

Regarding `O=C(COC(=O)C1CC2C=CC1C2)Nc1cccc(S(=O)(=O)N2CCCCCC2)c1` (stereo not drawn), the fluorescence artifact activation is -0.04% (inactive).

With `CCN(CC)S(=O)(=O)c1ccc2c(c1)nc(CCC(=O)Nc1ccc3c(c1)OCO3)n2C`, the fluorescence artifact activation was 0.09% (inactive).

As to `CCCCCOc1ccc(CN2CCOCC2)cc1Cl`, the fluorescence artifact activation is 25.8% (active).

For the molecule `Cc1cccc(N2C(=O)c3cccc4c(N)ccc(c34)C2=O)c1`, the fluorescence artifact activation is 0.02% (inactive).

With `COc1ccc(CC/C(C)=N\NC(N)=O)cc1`, the fluorescence artifact activation was 1.07% (inactive).

In the case of `CCc1cc(C(=O)Nc2ccc(OC)nc2)sc1C`, the fluorescence artifact activation was -0.03% (inactive).

Regarding `CCN1CC=C2C(C#N)=C(N)C(C#N)(C#N)C(c3cc(Cl)ccc3Cl)C2C1` (stereo not drawn), the fluorescence artifact activation is 95% (active).

Regarding `O=[N+]([O-])c1ccc(N2N=C(c3ccccc3)CC2c2ccccc2O)cc1` (stereo not drawn), the fluorescence artifact activation was 47.5% (active).

As for `Cc1csc(NS(=O)(=O)c2cccc([N+](=O)[O-])c2)n1`, the fluorescence artifact activation is 0.08% (inactive).

With `CCN(c1ccccc1)S(=O)(=O)c1ccc(OC)c(NC(=O)Cn2cnc3c2c(=O)n(C)c(=O)n3C)c1`, the fluorescence artifact activation was 0.38% (inactive).

On to `O=C(OCCN1C(=O)c2cccc3c(N4CCOCC4)ccc(c23)C1=O)c1ccc(Cl)cc1Cl`, for which the fluorescence artifact activation was 8.85% (inactive).

For `COc1cccc(C(=O)Nc2cc(C(=O)NCc3ccc(C)cc3)ccc2N2CCC3(CC2)CC(c2cccc(Br)c2)=NO3)c1`, the fluorescence artifact activation is -0.03% (inactive).

As to `CCOC(=O)C1C(=O)NC(SCC(N)=O)=C(C#N)C1c1ccccc1OCC` (stereo not drawn), the fluorescence artifact activation is 0.28% (inactive).

For the molecule `CCOC(=O)/C(=C/C1=CC(=C/N(C)C)/C(=O)O1)C(C)=O`, the fluorescence artifact activation was 22.1% (active).

Turning to `COc1c(O)cccc1-c1nnn(CCC(=O)OCC(=O)c2ccccc2)n1`, the fluorescence artifact activation was 10.9% (inactive).

As for `CCC(C(=O)O)N1C(=O)/C(=C/c2cccn2C)SC1=S` (stereo not drawn), the fluorescence artifact activation is 4.17% (inactive).

As for `Cc1cc(=O)oc2c3c(cc(OCC(=O)NCc4ccccn4)c12)OC(C)(C)CC3`, the fluorescence artifact activation was 0.25% (inactive).

For `O=C1c2ccccc2-c2onc3ccc(N4CCCC4)c1c23`, the fluorescence artifact activation is 0.15% (inactive).
